Measured values from ChEMBL document CHEMBL1135589, “Refinement and evaluation of a pharmacophore model for flavone derivatives binding to the benzodiazepine site of the GABA(A) receptor” (J Med Chem, 2002).

molecular target: GABA-A receptor; anion channel; test: Ability to inhibit [3H]-Ro- 15-1788 binding to Gamma-aminobutyric acid A receptor alpha in vitro in rat cortical membranes; format: cell membranes
Outline: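 Cortex from male Wistar rats (150–200 g) homogenized in 30 mM Tris-HCl pH 7.4, washed, incubated 30 min at 37 °C to remove endogenous GABA, stored frozen. Nonspecific binding defined with 1 μM clonazepam. Filtration on GF/C, scintillation counting; IC50 from single-concentration inhibition formula.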

First: Cc1ccc2oc(-c3cccc(Br)c3)cc(=O)c2c1
Second: Cc1ccc2oc(-c3cccc(N)c3)cc(=O)c2c1
The Ki of the first is 100-fold lower: 12 nM for the first, 1200 nM for the second.

`COC(=O)c1cc(-c2cc(=O)c3cc(C)ccc3o2)cc([N+](=O)[O-])c1` and `Cc1ccc2oc(-c3cc(C(=O)O)cc([N+](=O)[O-])c3)cc(=O)c2c1` cannot be ordered by Ki: over 2100 nM for the first, over 1700 nM for the second.

`COC(=O)c1cc(C(=O)OC)cc(-c2cc(=O)c3cc(C)ccc3o2)c1` and `COC(=O)c1cc(OC)cc(-c2cc(=O)c3cc(C)ccc3o2)c1` cannot be ordered by Ki: over 1600 nM for the first, 3000 nM for the second.

First: Cc1ccc2oc(-c3ccccc3N)cc(=O)c2c1
Second: Cc1ccc2oc(-c3ccccc3O)cc(=O)c2c1
The Ki of the first is 110-fold higher: 700 nM for the first, 6.2 nM for the second.

Compared with `Cc1ccc2oc(-c3cc(Br)ccc3O)cc(=O)c2c1`, `Cc1ccc(O)c(-c2cc(=O)c3cc(C)ccc3o2)c1` is 8.7-fold higher in Ki: 0.9 nM for the first, 7.8 nM for the second.

`CCOC(=O)c1cc(N)cc(-c2cc(=O)c3cc(C)ccc3o2)c1` and `COC(=O)c1cc(N)cc(-c2cc(=O)c3cc(C)ccc3o2)c1` cannot be ordered by Ki: 3600 nM for the first, over 1900 nM for the second.

Going from `Cc1ccc2oc(-c3cccc(C(F)(F)F)c3)cc(=O)c2c1` to `Cc1ccc2oc(-c3cccc(O)c3)cc(=O)c2c1`, the Ki rises from 9.8 nM to 390 nM (40-fold).

Compared with `CCC(CC)COc1cccc(-c2cc(=O)c3cc(C)ccc3o2)c1`, `CCC(CC)COC(=O)c1cccc(-c2cc(=O)c3cc(C)ccc3o2)c1` is 1.6-fold lower in Ki: 1000 nM for the first, 610 nM for the second.

Going from `Cc1ccc2oc(-c3ccc(N)cc3)cc(=O)c2c1` to `Cc1ccc2oc(-c3ccccc3)cc(=O)c2c1` [6-METHYLFLAVONE], the Ki falls from 2600 nM to 180 nM (14-fold).

`COc1cc(C(=O)O)cc(-c2cc(=O)c3cc(C)ccc3o2)c1` and `Cc1ccc2oc(-c3cc(O)cc(C(=O)O)c3)cc(=O)c2c1` cannot be ordered by Ki: over 1600 nM for the first, over 1600 nM for the second.

`Cc1ccc2oc(-c3cccc(C(=O)OC(C)C)c3)cc(=O)c2c1` and `COC(=O)c1cccc(-c2cc(=O)c3cc(C)ccc3o2)c1` are within 1.5-fold of each other in Ki: 180 nM for the first, 220 nM for the second.

Going from `Cc1cccc2c(=O)cc(-c3ccccc3)oc12` to `CCc1ccc2oc(-c3ccccc3)cc(=O)c2c1`, the Ki falls from over 1700 nM to 180 nM.

Compared with `Cc1ccc2oc(-c3cccc(C(=O)O)c3)cc(=O)c2c1`, `COc1cccc(-c2cc(=O)c3cc(C)ccc3o2)c1` is lower in Ki: over 1700 nM for the first, 99 nM for the second. The second binds more tightly here.

First: CC(C)c1ccc2oc(-c3ccccc3)cc(=O)c2c1
Second: CCCc1ccc2oc(-c3ccccc3)cc(=O)c2c1
The Ki of the first is 1.5-fold higher: 720 nM for the first, 480 nM for the second.

`COc1ccc(C)cc1-c1cc(=O)c2cc(C)ccc2o1` and `COc1ccc(Br)cc1-c1cc(=O)c2cc(C)ccc2o1` cannot be ordered by Ki: over 1500 nM for the first, over 1500 nM for the second.

Going from `COc1ccccc1-c1cc(=O)c2cc(C)ccc2o1` to `Cc1ccc2oc(-c3ccc(C)c(C)c3)cc(=O)c2c1`, the Ki rises from 820 nM to over 1700 nM. The first binds more tightly here.

`COC(=O)c1cc(O)cc(-c2cc(=O)c3cc(C)ccc3o2)c1` and `COC(=O)c1cc(CO)cc(-c2cc(=O)c3cc(C)ccc3o2)c1` cannot be ordered by Ki: over 1600 nM for the first, over 1500 nM for the second.

Compared with `CCCCOc1cccc(-c2cc(=O)c3cc(C)ccc3o2)c1`, `Cc1ccc2oc(-c3cccnc3)cc(=O)c2c1` is 5.5-fold lower in Ki: 710 nM for the first, 130 nM for the second. The second binds more tightly here.

`Cc1cc(C)cc(-c2cc(=O)c3cc(C)ccc3o2)c1` and `COc1cc(CO)cc(-c2cc(=O)c3cc(C)ccc3o2)c1` cannot be ordered by Ki: over 1500 nM for the first, over 1600 nM for the second.

`Cc1ccc2oc(-c3cc(CO)cc(CO)c3)cc(=O)c2c1` and `Cc1ccc2oc(-c3cc(C(=O)O)cc(C(=O)O)c3)cc(=O)c2c1` cannot be ordered by Ki: over 1500 nM for the first, over 1600 nM for the second.
